# Tests used:
# [1] = In vitro antimicrobial activity against anaerobic bacteria peptostreptococcus intermedius 1264; type: functional
# Haemophilus influenzae [2] = experiment: In vitro antimicrobial activity against aerobic bacteria Haemophilus influenzae 465; type: functional
# Streptococcus [3] = experiment: In vitro antimicrobial activity against aerobic bacteria Streptococcus D 2041; type: functional
# Rattus norvegicus [4] = experiment: Peripheral plasma levels in rats after oral administration of 100 mg/kg dose for 0.25 hr; type: functional, organism-based; parameters: dose 100 mg/kg
# Outline: (§1)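 Rats received 100 mg/kg orally and were sampled for peripheral plasma. Concentrations were measured by Micrococcus luteus agar-diffusion microbiological assay in Antibiotic Medium 1, with zone sizes converted using the standard curve for the appropriate compound. Each value is the average of three rats per time point.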
# Streptococcus [5] = experiment: In vitro antimicrobial activity against aerobic bacteria Streptococcus D 8043; type: functional
# Staphylococcus aureus [6] = experiment: In vitro antimicrobial activity against aerobic bacteria Staphylococcus aureus V140,; type: functional
# Haemophilus influenzae [7] = experiment: In vitro antimicrobial activity against aerobic bacteria Haemophilus influenzae 76; type: functional
# Mus musculus [8] = experiment: Peripheral plasma levels in mice after oral administration of 100 mg/kg dose for 1 hr; type: functional, organism-based; parameters: dose 100 mg/kg
# Outline: (§2)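 Mice were given the compound orally and sampled for peripheral plasma at each time point. Plasma was assayed microbiologically against Micrococcus luteus seeded in Antibiotic Medium 1. Inhibition zone sizes were read, and concentrations were calculated from each compound's own standard curve. Each value is the mean of five mice per time point.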
# [9] = tested on: Peptostreptococcus anaerobius; experiment: In vitro antimicrobial activity against anaerobic bacteria eubacterium peptostreptococcus anaerobius 1428,; type: functional
# Mus musculus [10] = experiment: Peripheral plasma levels in mice after oral administration of 100 mg/kg dose for 0.5 hr; type: functional, organism-based; parameters: dose 100 mg/kg; outline: as §2
# [11] = tested on: Fusobacterium necrophorum; experiment: In vitro antimicrobial activity against anaerobic bacteria usobacterium necrophorum 6054A; type: functional
# [12] = tested on: Prevotella melaninogenica; experiment: In vitro antimicrobial activity against anaerobic bacteria bacteroides melaninogenicus 2736; type: functional
# Cutibacterium acnes = experiment: In vitro antimicrobial activity against anaerobic bacteria propionibacterium acnes 79; type: functional
# Rattus norvegicus [13] = experiment: Peripheral plasma levels in rats after oral administration of 100 mg/kg dose for 2 hr; type: functional, organism-based; parameters: dose 100 mg/kg; outline: as §1
# Streptococcus [14] = experiment: In vitro antimicrobial activity against aerobic bacteria Streptococcus D 9960; type: functional
# Streptococcus pneumoniae [15] = experiment: In vitro antimicrobial activity against aerobic bacteria Streptococcus pneumoniae B1-438; type: functional, streptococcus pneum
# Clostridium septicum = experiment: In vitro antimicrobial activity against anaerobic bacteria clostridium septicum 1128; type: functional
# Streptococcus [16] = experiment: In vitro antimicrobial activity against aerobic bacteria Streptococcus G Kruder; type: functional
# Rattus norvegicus [17] = experiment: Peripheral plasma levels in rats after oral administration of 100 mg/kg dose for 0.5 hr; type: functional, organism-based; parameters: dose 100 mg/kg; outline: as §1
# Collinsella aerofaciens = experiment: In vitro antimicrobial activity against anaerobic bacteria eubacterium aerofaciens 1235; type: functional
# Phocaeicola vulgatus = experiment: In vitro antimicrobial activity against anaerobic bacteria bacteroides vulgatus 1211; type: functional
# Mus musculus [18] = experiment: Peripheral plasma levels in mice after oral administration of 100 mg/kg dose for 2 hr; type: functional, organism-based; parameters: dose 100 mg/kg; outline: as §2
# Eikenella corrodens = experiment: In vitro antimicrobial activity against anaerobic bacteria bacteroides corrodens 1874; type: functional
# Streptococcus sanguinis = experiment: In vitro antimicrobial activity against aerobic bacteria Streptococcus sanguis MX132; type: functional
# [19] = tested on: Peptoniphilus asaccharolyticus; experiment: In vitro antimicrobial activity against anaerobic bacteria peptococcus asaccharolyticus 1302; type: functional
# [20] = tested on: Bacteroides thetaiotaomicron; experiment: In vitro antimicrobial activity against anaerobic bacteria bacteroides thetaiotaomicron 1438; type: functional
# Haemophilus influenzae [21] = experiment: In vitro antimicrobial activity against aerobic bacteria Haemophilus influenzae MX366,; type: functional
# Streptococcus [22] = experiment: In vitro antimicrobial activity against aerobic bacteria Streptococcus C 24; type: functional
# Bacteroides fragilis [23] = experiment: In vitro antimicrobial activity against anaerobic bacteria bacteroides fragilis 111; type: functional
# Clostridioides difficile = experiment: In vitro antimicrobial activity against anaerobic bacteria Clostridium difficile 2994; type: functional
# Staphylococcus aureus [24] = experiment: In vitro antimicrobial activity against aerobic bacteria Staphylococcus aureus V135; type: functional
# Streptococcus [25] = experiment: In vitro antimicrobial activity against aerobic bacteria Streptococcus B 14; type: functional
# [26] = tested on: Prevotella melaninogenica; experiment: In vitro antimicrobial activity against anaerobic bacteria bacteroides melaninogenicus 1856,; type: functional
# Rattus norvegicus [27] = experiment: Peripheral plasma levels in rats after oral administration of 100 mg/kg dose for 4 hr; type: functional, organism-based; parameters: dose 100 mg/kg; outline: as §1
# Fusobacterium = experiment: In vitro antimicrobial activity against anaerobic bacteria fusobacterium symbiosum 1470; type: functional
# Rattus norvegicus [28] = experiment: Peripheral plasma levels in rats after oral administration of 100 mg/kg dose for 1 hr; type: functional, organism-based; parameters: dose 100 mg/kg; outline: as §1
# Bacteroides fragilis [29] = experiment: In vitro antimicrobial activity against anaerobic bacteria bacteroides fragilis 1936B,; type: functional
# Staphylococcus aureus [30] = experiment: In vitro antimicrobial activity against aerobic bacteria Staphylococcus aureus 513E; type: functional
# Mus musculus [31] = experiment: Peripheral plasma levels in mice after oral administration of 100 mg/kg dose for 0.25 hr; type: functional, organism-based; parameters: dose 100 mg/kg; outline: as §2
# Clostridium perfringens = experiment: In vitro antimicrobial activity against anaerobic bacteria clostridium perfringens 81,; type: functional
# Streptococcus [32] = experiment: In vitro antimicrobial activity against aerobic bacteria Streptococcus B 8; type: functional
# Bacteroides fragilis [33] = experiment: In vitro antimicrobial activity against anaerobic bacteria bacteroides fragilis 1877; type: functional
# [34] = tested on: Staphylococcus epidermidis; experiment: In vitro antimicrobial activity against aerobic bacteria Streptococcus epi 222; type: functional
# [35] = tested on: Haemophilus parainfluenzae; experiment: In vitro antimicrobial activity against aerobic bacteria Haemophilus parainfluenzae 9796; type: functional
# Streptococcus [36] = experiment: In vitro antimicrobial activity against aerobic bacteria Streptococcus B 5; type: functional
# [37] = tested on: Staphylococcus epidermidis; experiment: In vitro antimicrobial activity against Staphylococcus epidermidis EPI1; type: functional
# Haemophilus influenzae [38] = experiment: In vitro antimicrobial activity against Haemophilus influenzae.; type: functional
# Streptococcus pyogenes [39] = experiment: In vivo effective dose against experimental infections in rodent caused by Streptococcus pyogenes C203 when administered sc; type: functional
# Streptococcus pyogenes [40] = experiment: In vitro antimicrobial activity against Streptococcus pyogenes C203; type: functional
# Enterococcus faecium = experiment: In vitro antimicrobial activity against Streptococcus faecium X66; type: functional, streptococcus fae-cium
# Streptococcus pneumoniae [41] = experiment: In vitro antimicrobial activity against Streptococcus pneumoniae; type: functional
# Streptococcus pyogenes [42] = experiment: In vivo effective dose against experimental infections in rodent caused by Streptococcus pyogenes C203 when administered orally; type: functional; conditions: po
# Staphylococcus aureus [43] = experiment: In vitro antimicrobial activity against Staphylococcus aureus X1; type: functional
smiles,measurement,setting,value
CC[C@H]1OC(=O)[C@H](C)[C@@H](O[C@H]2C[C@@](C)(OC)[C@@H](O)[C@H](C)O2)[C@H](C)[C@@H](O[C@@H]2O[C@H](C)C[C@H](N(C)C)[C@H]2O)[C@](C)(O)C[C@@H](C)C(=O)[C@H](C)[C@@H](O)[C@]1(C)O [ERYTHROMYCIN],MIC,[1],< 0.5 µg/mL
same,MIC,Haemophilus influenzae [2],4 µg/mL
same,MIC,Streptococcus [3],1 µg/mL
same,Concentration,Rattus norvegicus [4],0.1 µg ml-1 ml-1
same,MIC,Streptococcus [5],0.06 µg/mL
same,MIC,Staphylococcus aureus [6],0.25 µg/mL
same,MIC,Haemophilus influenzae [7],2 µg/mL
same,Concentration,Mus musculus [8],2.7 µg ml-1 ml-1
same,MIC,[9],1 µg/mL
same,Concentration,Mus musculus [10],5.6 µg ml-1 ml-1
same,MIC,[11],2 µg/mL
same,MIC,[12],1 µg/mL
same,MIC,Cutibacterium acnes,< 0.5 µg/mL
same,Concentration,Rattus norvegicus [13],0.2 µg ml-1 ml-1
same,MIC,Streptococcus [14],2 µg/mL
same,MIC,Streptococcus pneumoniae [15],6 µg/mL
same,MIC,Clostridium septicum,< 0.5 µg/mL
same,MIC,Streptococcus [16],0.1 µg/mL
same,Concentration,Rattus norvegicus [17],0.1 µg ml-1 ml-1
same,MIC,Collinsella aerofaciens,< 0.5 µg/mL
same,MIC,Phocaeicola vulgatus,< 0.5 µg/mL
same,Concentration,Mus musculus [18],0.7 µg ml-1 ml-1
same,MIC,Eikenella corrodens,1 µg/mL
same,MIC,Streptococcus sanguinis,0.03 µg/mL
same,MIC,[19],8 µg/mL
same,MIC,[20],1 µg/mL
same,MIC,Haemophilus influenzae [21],4 µg/mL
same,MIC,Streptococcus [22],0.12 µg/mL
same,MIC,Bacteroides fragilis [23],1 µg/mL
same,MIC,Clostridioides difficile,< 0.5 µg/mL
same,MIC,Staphylococcus aureus [24],0.25 µg/mL
same,MIC,Streptococcus [25],0.12 µg/mL
same,MIC,[26],2 µg/mL
same,Concentration,Rattus norvegicus [27],0.4 µg ml-1 ml-1
same,MIC,Fusobacterium,2 µg/mL
same,Concentration,Rattus norvegicus [28],0.1 µg ml-1 ml-1
same,MIC,Bacteroides fragilis [29],2 µg/mL
same,MIC,Staphylococcus aureus [30],0.25 µg/mL
same,Concentration,Mus musculus [31],2.5 µg ml-1 ml-1
same,MIC,Clostridium perfringens,< 0.5 µg/mL
same,MIC,Streptococcus [32],0.06 µg/mL
same,MIC,Bacteroides fragilis [33],4 µg/mL
same,MIC,[34],0.06 µg/mL
same,MIC,[35],4 µg/mL
same,MIC,Streptococcus [36],0.06 µg/mL
CC[C@H]1OC(=O)C[C@@H](O)[C@H](C)[C@@H](O[C@@H]2O[C@H](C)[C@@H](O)[C@H](N(C)C)[C@H]2O)[C@@H](CCBr)C[C@@H](C)C(=O)/C=C/C(C)=C/[C@@H]1CO[C@@H]1O[C@H](C)[C@@H](O)[C@@H](OC)[C@H]1OC,MIC,[37],0.25 µg/mL
same,MIC,Haemophilus influenzae [38],16 µg/mL
same,ED50,Streptococcus pyogenes [39],4.5 mg/kg
same,MIC,Streptococcus pyogenes [40],0.12 µg/mL
same,MIC,Enterococcus faecium,8 µg/mL
same,MIC,Streptococcus pneumoniae [41],2 µg/mL
same,ED50,Streptococcus pyogenes [42],19 mg/kg
same,MIC,Staphylococcus aureus [43],0.25 µg/mL
